IMP-1 inh: IMP-1 metallo-beta-lactamase inhibitors, primary screen, biochemical, epi-absorbance readout, Pseudomonas aeruginosa enzyme; purified IMP-1, nitrocefin hydrolysis, epi-absorbance fluorescence; inhibition, % at 5.6 µM; actives 0.45% (n = 290,000);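 active = inhibition above the mean plus 3 SD of all compounds in the same screening run, cut at about 4.5% in these data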;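 also: 0% = IMP-1 with DMSO and 100% = DMSO wells lacking enzyme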
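Material – recombinant IMP-1 enzyme, purified · Amount – IMP-1 0.2 nM before substrate addition · Medium – HEPES buffer pH 7.1 with ZnSO4 and Brij 35 · Timing – 25 °C, 15 min preincubation, 25 min reaction · Measured by – plate fluorescence quenching by hydrolysis product, ex 480/em 530 nm · Read-out – percent enzyme inhibition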
PHOSPHO1 inh: PubChem AID 1565. recombinant PHOSPHO1, absorbance phosphatase assay. inhibition, % at 13.3 µM. actives 1.1% (n = 290,000); in the data active = inhibition above about 60%
Target sequence (Q8TCT1 whole entry, looked up): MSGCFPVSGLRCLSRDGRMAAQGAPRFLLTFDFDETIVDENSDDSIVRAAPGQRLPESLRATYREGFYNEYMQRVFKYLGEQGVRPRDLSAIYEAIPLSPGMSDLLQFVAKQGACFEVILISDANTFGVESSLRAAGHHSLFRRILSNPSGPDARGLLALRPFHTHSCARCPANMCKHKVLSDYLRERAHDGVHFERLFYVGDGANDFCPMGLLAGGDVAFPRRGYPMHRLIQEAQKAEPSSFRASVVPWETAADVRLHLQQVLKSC
VIM-2 inhibitor: VIM-2 metallo-beta-lactamase inhibitors, primary screen, biochemical, epi-absorbance readout, Pseudomonas aeruginosa enzyme. inhibition, % at 5.6 µM. purified VIM-2, nitrocefin hydrolysis, epi-absorbance fluorescence. AID 1527, 2009. actives 0.89% (n = 290,000);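 active = inhibition above the mean of all tested compounds plus 3 SD, cutoff set per screening run, cut at about 7.5% in these data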;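 also: red hydrolysis product quenches plate fluorescence so inhibitors raise well fluorescence; 0% = enzyme with DMSO and 100% = DMSO without enzyme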
PvdQ acylase: P. aeruginosa PvdQ acylase inhibitors, primary screen, biochemical, fluorescence, plate reader and imaging, single point; PvdQ acylase [Pseudomonas aeruginosa LESB58]; purified PvdQ acylase; inhibition, % at 10 µM; actives 0.063% (n = 340,000); AID 488965, 2010; in the data active = inhibition above about 30%, passing the limit was not always enough; inconclusive = no clear call, values can overlap the other calls;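 also: 0% = vehicle neutral wells and 100% = reference inhibitor wells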
CR mimetic SO: reduction of superoxide in aged yeast, primary screen, HTS. S. cerevisiae aged cells, superoxide DHE fluorescence; hits give low values. superoxide response (% of plate mean), % at 10 µM. actives 0.18% (n = 330,000). AID 2690, 2010;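 active = superoxide response under a set limit, about three screen SD below normal, cut at about 65% in these data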;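 also: yeast aged for seven days with compound at 30 °C before DHE staining; 100% = average MFI of all compound-treated wells on the plate with controls excluded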
Numbers without * were called inactive; ? = inconclusive; . = no result given. Rows were chosen to be rich in hits. Some 2.2% of all compounds tested hit in one or more screens of this group.

SMILES	IMP-1 inh	PHOSPHO1 inh	VIM-2 inhibitor	PvdQ acylase	CR mimetic SO
Cc1cc(C)nc(/N=C(\N)Nc2ccccc2-c2ccccc2)n1	-1.6	26.2	-2.4	-12.3	96.4
Cc1ccc(-c2c3c([nH]c(=S)c2C#N)CCCC3)o1	9.7*	83.5*	1.7	-1.7	112.8
Cc1noc(C)c1C(=O)OCC(=O)NCc1ccccc1	.	.	.	2.5	.
COc1ccc(NC(=O)CSc2nc(N)c(C(=O)Nc3ccc(N(C)C)cc3)s2)cc1	-1.0	66.2*	-3.5	-9.0	86.7
O=C(NC1CC1)c1ccc2c(c1)S(=O)(=O)c1cc(Cl)ccc1C2=O	.	.	.	.	88.1
O=C(c1cccc(C(=O)N2CCN(c3ccccc3F)CC2)c1)N1CCN(c2ccccc2F)CC1	-3.6	-35.7	-2.5	8.1	96.8
O=C(NN1CC(C(=O)OCc2ccc(Cl)cc2Cl)CC1=O)c1ccccc1 (configuration not stated)	-6.0	61.0*	-1.5	-15.9	91.1
C=CCn1c(NC(=O)c2ccc(C)cc2)c(C#N)sc1=N	-4.6	96.2*	-0.7	-12.8	94.1
COc1ccc(F)cc1S(=O)(=O)N1CC(C)CC(C)C1 (configuration not stated)	-0.8	-15.7	-1.0	-5.7	107.6
CC1=C(SCCC#N)S/C(=C2\SC(C)=C(SCCC#N)S2)S1	-2.0	95.2*	1.7	-7.3	108.1
CCN(CC)S(=O)(=O)c1cc(NC(=O)c2ccc(-n3cncn3)c([N+](=O)[O-])c2)ccc1C	-2.7	22.6	0.1	-9.9	119.9
COc1ccc(CCC(=O)Nc2nnc(C(F)(F)F)s2)cc1	8.7*	13.7	-2.9	-9.5	98.5
COC(=O)c1ccc(NC(=O)Cn2nc(C)c3ccccc3c2=O)cc1	-3.2	44.7	-3.0	-9.2	96.8
CCn1c(=O)c(CCC(=O)N2CCOCC2)c(C)c2c(C)nn(-c3ccccc3)c21	-1.1	29.8	8.4*	-10.7	107.6
O=C(CSc1nc2ccccc2s1)NNC(=S)Nc1ccccc1	-3.8	-14.7	9.7*	-5.3	76.2
COC(=O)C1=C(C(=O)OC)[C@@H]2N(C)c3ccc(OC)cc3[C@@]23C[C@@H](C(=O)OC)N(C(=O)COCc2ccccc2)C3=N1	.	.	.	.	91.5
Clc1ccc(Nc2ncnc3c2cnn3-c2ccccc2)cc1	-1.9	39.6	0.3	-16.9	103.0
CCN1CCN(Cc2c(O)ccc3c2O/C(=C\C=C\c2ccccc2)C3=O)CC1	0.6	-16.8	-0.4	6.3	101.1
CC(C)[C@H](NC(=O)c1ccccc1F)C(=O)OCCN1C(=O)c2ccccc2C1=O	.	.	.	4.4	106.3
CC1(C)Nc2ccc(O)cc2-c2c1ssc2=S	-3.0	20.6	-2.4	-10.0	80.6
C=CCn1c(-c2cccc3ccccc23)n[nH]c1=S	-4.5	95.0*	-5.5	-10.8	89.0
Oc1ccccc1C1CC(c2cccs2)=NC(c2cccc(Br)c2)N1 (configuration not stated)	-1.9	-0.7	-2.6	10.1	82.6
O=C1CCN(S(=O)(=O)c2ccccc2)N1	-0.1	25.7	9.7*	1.8	95.5
O=C1C2CC3N1CCC31c3ccccc3-n3c1c2ccc3=O (configuration not stated)	.	.	.	-13.2	.
CCc1c(C)c(C#N)c2nc3ccccc3n2c1NCCOC	-2.0	-20.3	5.4	8.4	99.1
SMILES	IMP-1 inh	PHOSPHO1 inh	VIM-2 inhibitor	PvdQ acylase	CR mimetic SO
COc1cc(C(=S)N(C)C)ccc1O	-2.7	69.2*	-2.9	-13.8	79.1
Cc1[nH]n(-c2ccccc2)c(=O)c1/C=N/Nc1nncc(-c2ccccc2)n1	-3.3	66.7*	-0.4	-4.8	140.4
CC(C)(C)OC(=O)N[C@@H](Cc1ccccc1)C(=O)N1CCC(C(=O)N[C@@H](Cc2c[nH]c3ccccc23)C(=O)O)CC1	1.4	28.6	1.5	1.1	97.0
Cn1c(=O)c2[nH]c(-c3ccccc3)nc2n(C)c1=O	-3.0	6.0	2.3	.	.
Fc1ccccc1CSc1nncn1NCc1cccs1	4.8*	-17.4	-3.1	9.8	115.0
Cc1[nH]c(=O)cc2ccccc12	-1.9	93.8*	-2.5	-7.7	106.5
O=C(O)C1CSC2c3ccccc3C(=O)N12 (configuration not stated)	10.5*	13.1	-3.0	-17.5	99.8
COC(=O)c1ccc2c(=O)n(CCN3CCOCC3)c(SCC(=O)C(C)(C)C)nc2c1	-1.2	36.3	-1.5	-5.4	82.4
Cc1c(C(=O)Nc2cccc([N+](=O)[O-])c2)cnn1-c1ccccc1	-0.1	8.5	-0.9	-12.8	103.4
CCOC(=O)Cc1csc(NC(=O)c2cccc(OC)c2)n1	-0.5	-6.1	-2.4	-15.6	103.8
CSc1nc2c(c(-c3ccc(O)cc3)c1C#N)CCC2	-4.4	30.8	7.8*	-8.6	99.9
COc1ccc(OC2CCN(S(=O)(=O)c3ccc(C(C)=O)cc3)CC2)cc1	-2.7	32.7	-2.6	-14.0	104.2
O=[N+]([O-])c1cc(Cc2ccccc2)cc(C=Nc2ccc(N3CCOCC3)cc2)c1O	8.8*	0.1	-3.8	-4.4	85.5
Cn1c(-c2sc3ccccc3c2Cl)n[nH]c1=S	-2.3	94.5*	1.3	-14.6	103.8
CC1CCN(C2=C(NS(=O)(=O)c3ccc(Br)cc3)C(=O)c3ccccc3C2=O)CC1	0.6	2.8	6.2	6.9	231.5
CCOC(=O)c1c(-c2ccncc2)csc1N	-2.0	-20.9	-1.6	-6.7	111.4
O=C(COc1ccc2ccccc2c1)Nc1ccc(Br)cc1C(=O)O	-1.7	7.5	0.1	-13.4	122.8
O=C(Cn1nc(C(=O)O)c2ccccc2c1=O)Nc1cccc(S(=O)(=O)N2CCCC2)c1	.	.	.	2.8	.
CCOc1ccc(NC(=O)COC(=O)C2C3CC4OC(=O)C2C4C3)cc1 (configuration not stated)	0.2	17.4	-1.2	-15.7	117.5
Cc1cccc(N=C2NC(=O)/C(=C/C=C/c3ccco3)S2)c1C	4.8*	-17.6	-2.1	1.9	98.4
O=C(NC(O)C(=O)c1ccc(F)cc1)c1ccc(F)cc1 (configuration not stated)	-0.6	.	0.8	1.4	97.0
Cc1cc(C)n2nc(SC(C)C(=O)NCc3ccco3)nc2n1 (configuration not stated)	-2.1	63.7*	-4.0	1.5	100.0
Oc1ccccc1CNc1cnc2ccccc2c1	-3.6	8.7	0.4	11.8	91.4
CCCCn1c(SCC(=O)NC(C)CC)nc2ccc(N3CCOCC3)cc2c1=O (configuration not stated)	-4.3	60.5*	-4.7	-5.5	102.1

Compound activity (PubChem)
